From ChEMBL document CHEMBL1137699, “Synthesis, antibacterial and anticonvulsant evaluations of some cyclic enaminones” (Eur J Med Chem, 2009)
Calls of active or inactive are those of the source. No cut-off for these calls is given here.

Assays:
[1] = test system: Mus musculus; experiment: Anticonvulsant activity against maximal electroshock-induced seizures in mouse at 300 mg/kg, ip; type: functional, organism-based; design: dose 300 mg/kg
[2] = test system: Mus musculus; experiment: Anticonvulsant activity against subcutaneous pentylenetetrazole-induced seizures in mouse at 300 mg/kg, ip; type: functional, organism-based; design: dose 300 mg/kg
[3] = test system: Staphylococcus aureus; experiment: Antibacterial activity against methicillin-susceptible Staphylococcus aureus clinical isolate after 18 hrs by NCCLS M7-A4 method; type: functional
Summary of the method: (§1)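 Test compounds dissolved in 80% DMSO in water. Clinical isolates came from a MRSA reference laboratory culture collection. Final inoculum 10^7 CFU/ml, incubated 35 °C for 18 h. MIC taken as the lowest concentration completely inhibiting growth. Reference strains S. aureus ATCC 25923, S. epidermidis ATCC 12228 and E. faecalis ATCC 29212 served as test controls.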

[4] = test system: Staphylococcus; experiment: Antibacterial activity against methicillin-sensitive coagulase-negative Staphylococcus clinical isolate after 18 hrs by NCCLS M7-A4 method; type: functional; summary of the method: as §1
[5] = test system: Haemophilus influenzae; experiment: Antibacterial activity against Haemophilus influenzae clinical isolate after 18 hrs by NCCLS M7-A4 method; type: functional
Summary of the method: (§2)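 Agar dilution on Mueller–Hinton agar with 5% sheep blood, per NCCLS/CLSI. Compounds were dissolved in 80% DMSO in water and tested over 0.12–16. Incubation was 35 °C for 18 h. MIC was read as the lowest concentration completely inhibiting growth. Line 4 used clinical isolates (n = 7 for H. influenzae).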

[6] = test system: Streptococcus pneumoniae; experiment: Antibacterial activity against Streptococcus pneumoniae clinical isolate after 18 hrs by NCCLS M7-A4 method; type: functional; summary of the method: as §2
[7] = test system: Enterococcus; experiment: Antibacterial activity against vancomycin-sensitive Enterococcus clinical isolate after 18 hrs by NCCLS M7-A4 method; type: functional; summary of the method: as §1
[8] = test system: Escherichia coli; experiment: Antibacterial activity against Escherichia coli ATCC 25922 after 18 hrs by NCCLS M7-A4 method; type: functional, organism-based
Summary of the method: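 Reference E. coli strain tested by NCCLS/CLSI agar dilution. Compounds were in 80% DMSO in water over a 0.12–16 dilution range, incubated at 35 °C for 18 h.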

[9] = test system: Staphylococcus aureus; experiment: Antibacterial activity against Staphylococcus aureus ATCC 25923 after 18 hrs by NCCLS M7-A4 method; type: functional, organism-based
Summary of the method: (§3)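 Agar dilution on Mueller–Hinton agar, following NCCLS (now CLSI) guidance. Test compounds were dissolved in 80% DMSO in water and tested at 0.12 to 16. Plates were incubated at 35 °C for 18 h. The MIC was the lowest concentration giving complete growth inhibition.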

[10] = test system: Staphylococcus epidermidis; experiment: Antibacterial activity against Staphylococcus epidermidis ATCC 12228 after 18 hrs by NCCLS M7-A4 method; type: functional, organism-based; summary of the method: as §3
[11] = test system: Enterococcus faecalis; experiment: Antibacterial activity against Enterococcus faecalis ATCC 29212 after 18 hrs by NCCLS M7-A4 method; type: functional, organism-based; summary of the method: as §3
[12] = test system: Haemophilus influenzae; experiment: Antibacterial activity against Haemophilus influenzae ATCC 49247 after 18 hrs by NCCLS M7-A4 method; type: functional, organism-based; summary of the method: as §2
[13] = test system: Mus musculus; experiment: Anticonvulsant activity against maximal electroshock-induced seizures in mouse at <=100 mg/kg, ip; type: functional, organism-based
[14] = test system: Mus musculus; experiment: Anticonvulsant activity against subcutaneous pentylenetetrazole-induced seizures in mouse at <=100 mg/kg, ip; type: functional, organism-based
[15] = test system: Mus musculus; experiment: Anticonvulsant activity against maximal electroshock-induced seizures in mouse at >100 to 300 mg/kg, ip; type: functional, organism-based; design: dose 300 mg/kg
[16] = test system: Mus musculus; experiment: Anticonvulsant activity against subcutaneous pentylenetetrazole-induced seizures in mouse at >100 to 300 mg/kg, ip; type: functional, organism-based; design: dose 300 mg/kg

Structure (SMILES): CCOC(=O)C1C(=O)C=C(Nc2ccc(Br)cc2)CC1c1ccccc1 (stereo not drawn)
- Activity [1]: inactive
- Activity [2]: inactive

Structure (SMILES): CCOC(=O)C1C(=O)C=C(NC[C@H]2CN(c3ccc(N4CCOCC4)c(F)c3)C(=O)O2)CC1C (stereo partly drawn)
- Activity [1]: inactive
- Activity [2]: inactive
- MIC [3]: > 16 µg/mL
- MIC [4]: > 16 µg/mL
- MIC [5]: > 16 µg/mL
- MIC [6]: > 16 µg/mL
- MIC [7]: > 16 µg/mL
- Activity [8]: inactive
- Activity [9]: inactive
- Activity [10]: inactive
- Activity [11]: inactive
- Activity [12]: inactive

Structure (SMILES): CCN(CC)C1=CC(=O)C(C(=O)OC)C(c2ccccc2)C1 (stereo not drawn)
- Activity [1]: inactive
- Activity [2]: inactive

Structure (SMILES): CCOC(=O)C1C(=O)C=C(Nc2ccc(F)cc2)CC1C (stereo not drawn)
- Activity [13]: Active
- Activity [14]: Active

Structure (SMILES): CCOC(=O)C1C(=O)C=C(NCCCc2ccccc2)CC1c1ccccc1 (stereo not drawn)
- Activity [1]: inactive
- Activity [2]: inactive

Structure (SMILES): COC(=O)C1C(=O)C=C(NCCCCc2ccccc2)CC1c1ccccc1 (stereo not drawn)
- Activity [1]: inactive
- Activity [2]: inactive

Structure (SMILES): COC(=O)C1C(=O)C=C(Nc2ccc(N3CCN(C(=O)OC(C)(C)C)CC3)c(F)c2)CC1c1ccccc1 (stereo not drawn)
- Activity [1]: inactive
- Activity [2]: inactive

Structure (SMILES): CCOC(=O)C1C(=O)C=C(N2CCOCC2)CC1c1ccccc1 (stereo not drawn)
- Activity [1]: inactive
- Activity [2]: inactive

Structure (SMILES): CCOC(=O)C1C(=O)C=C(Nc2cccc(Cl)c2)CC1C (stereo not drawn)
- Activity [13]: Active
- Activity [14]: Active

Structure (SMILES): CCOC(=O)C1C(=O)C=C(Nc2ccc(Cl)cc2)CC1c1ccccc1 (stereo not drawn)
- Activity [15]: Active

Structure (SMILES): COC(=O)C1C(=O)C=C(NCCCc2ccccc2)CC1c1ccccc1 (stereo not drawn)
- Activity [1]: inactive
- Activity [2]: inactive

Structure (SMILES): CCOC(=O)C1C(=O)C=C(Nc2ccc(Cl)cn2)CC1c1ccccc1 (stereo not drawn)
- Activity [1]: inactive
- Activity [2]: inactive

Structure (SMILES): COC(=O)C1C(=O)C=C(Nc2ccc(N3CCN(C(=O)OC(C)(C)C)CC3)c(F)c2)CC1C (stereo not drawn)
- Activity [1]: inactive
- Activity [2]: inactive

Structure (SMILES): CCOC(=O)C1C(=O)C=C(N2CCN(c3ccc([N+](=O)[O-])cc3F)CC2)CC1c1ccccc1 (stereo not drawn)
- Activity [1]: inactive
- Activity [2]: inactive

Structure (SMILES): CCOC(=O)C1C(=O)C=C(N(CC)CC)CC1c1ccccc1 (stereo not drawn)
- Activity [1]: inactive
- Activity [2]: inactive

Structure (SMILES): COC(=O)C1C(=O)C=C(Nc2ccc(N3CCOCC3)c(F)c2)CC1C (stereo not drawn)
- Activity [1]: inactive
- Activity [2]: inactive

Structure (SMILES): CCOC(=O)C1C(=O)C=C(NCCc2ccccc2)CC1C (stereo not drawn)
- Activity [13]: Active

Structure (SMILES): CCOC(=O)C1C(=O)C=C(NCCc2ccccc2)CC1c1ccccc1 (stereo not drawn)
- Activity [1]: inactive
- Activity [2]: inactive

Structure (SMILES): CCOC(=O)C1C(=O)C=C(Nc2ccc([N+](=O)[O-])cc2)CC1c1ccccc1 (stereo not drawn)
- Activity [1]: inactive
- Activity [2]: inactive

Structure (SMILES): COC(=O)C1C(=O)C=C(Nc2ccccc2)CC1c1ccccc1 (stereo not drawn)
- Activity [16]: Active

Structure (SMILES): CCOC(=O)C1C(=O)C=C(N2CCCC2)CC1c1ccccc1 (stereo not drawn)
- Activity [15]: Active
